# Laboratory results published in ChEMBL document CHEMBL1138668, “Structural studies on bioactive compounds. 39. Biological consequences of the structural modification of DHFR-inhibitory 2,4-diamino-6-(4-substituted benzylamino-3-nitrophenyl)-6-ethylpyrimidines ('benzoprims')” (J Med Chem, 2004).
# Key:
# [1] = biological target: T1, Dihydrofolate reductase (Rattus norvegicus, UniProt Q920D2); experiment: Inhibitory activity against rat liver Dihydrofolate reductase; conditions: read-out: I50
# T1 sequence (Q920D2 whole entry): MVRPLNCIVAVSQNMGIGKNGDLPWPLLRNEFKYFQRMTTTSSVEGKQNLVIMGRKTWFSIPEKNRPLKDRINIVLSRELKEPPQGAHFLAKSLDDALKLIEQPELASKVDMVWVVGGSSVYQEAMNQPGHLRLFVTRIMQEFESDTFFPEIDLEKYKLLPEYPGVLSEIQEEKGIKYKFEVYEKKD
# [2] = system: HCT-116; experiment: Growth inhibitory activity against human HCT116 cell line in presence of Hypoxanthine thymidine(HT); format: functional
# Procedure, shortened: (§1)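 Same 4-day MTT growth assay in HCT-116 or HT29 cells, with hypoxanthine 100 µM and thymidine 20 µM (final) added together with the drug. Hypoxanthine stock was in 10 mM NaOH and thymidine in water. Readout was A550 against a time-zero plate. GI50 is the mean of three experiments.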
# [3] = system: HT-29; experiment: Growth inhibitory activity against human HT-29 cell line in presence of Hypoxanthine thymidine(HT); format: functional; procedure, shortened: as §1
# [4] = system: HCT-116; experiment: Growth inhibitory activity against human HCT116 cell line; format: functional
# Procedure, shortened: (§2)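 HCT-116 or HT29 colon cells in RPMI 1640 with L-glutamine and 10% heat-inactivated FBS, 37 °C, 5% CO2. Cells were plated at densities suited to the growth rate and allowed to attach 4–24 h. Drug from 10 mM DMSO stocks was then added and cells incubated 4 days. MTT readout: 4 h with MTT, formazan dissolved in DMSO:glycine buffer (4:1), A550. A time-zero plate gave the starting density. Values are GI50, mean of three experiments.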
# [5] = system: HT-29; experiment: Growth inhibitory activity against human HT-29 cell line; format: functional; procedure, shortened: as §2
SMILES,IC50 [1] [µM],GI50 [2] [µM],GI50 [3] [µM],GI50 [4] [µM],GI50 [5] [µM]
CCc1nc(N)nc(N)c1-c1ccc2[nH]c(-c3ccc(F)cc3)[n+]([O-])c2c1,–,22,39,17,46
CCc1nc(N)nc(N)c1-c1ccc(NCc2ccccc2OC)c([N+](=O)[O-])c1,–,7.5,11.6,0.08,1.5
Nc1ncc(-c2ccc(Cl)c([N+](=O)[O-])c2)cn1,–,> 50,> 50,> 50,> 50
CN(Cc1ccccc1)c1ccc(-c2cnc(N)nc2)cc1[N+](=O)[O-],–,> 50,17,> 50,14
CCc1nc(N)nc(N)c1-c1ccc2[nH]c(-c3ccc(Cl)cc3)[n+]([O-])c2c1,–,9,> 50,9,> 50
CCc1nc(N)nc(N)c1-c1ccc(Cl)c([N+](=O)[O-])c1,–,38,40,0.25,3.8
COc1cc(NCc2ccc3nc(N)nc(N)c3c2C)cc(OC)c1OC [TRIMETREXATE],–,19,21,0.01,0.01
Nc1ncc(-c2ccc(NCc3ccc(Cl)cc3)c([N+](=O)[O-])c2)cn1,–,5,25,3,17
Nc1ncc(-c2ccc(NCc3ccc(F)cc3)c([N+](=O)[O-])c2)cn1,–,47,38,48,41

# More lines, now with the values ahead:
IC50 [1] [µM],GI50 [2] [µM],GI50 [3] [µM],GI50 [4] [µM],GI50 [5] [µM],SMILES
252,–,–,–,–,Nc1nc(N)c2[nH]c(Cc3ccc(Cl)c(Cl)c3)nc2n1
0.008,–,–,–,–,CCc1nc(N)nc(N)c1-c1ccc(NCc2ccc(Cl)c(Cl)c2)c([N+](=O)[O-])c1
2.7,–,–,–,–,CCc1nc(N)nc(N)c1-c1ccc2nn(-c3ccccc3)[n+]([O-])c2c1
–,> 50,> 50,0.01,0.07,CN(Cc1cnc2nc(N)nc(N)c2n1)c1ccc(C(=O)N[C@@H](CCC(=O)O)C(=O)O)cc1 [METHOTREXATE]
–,7.4,9.2,0.08,0.48,CCc1nc(N)nc(N)c1-c1ccc(N(C)Cc2ccccc2)c([N+](=O)[O-])c1
